In ChEMBL document CHEMBL4425094, “Novel Benzo[a]quinolizidine Analogs Induce Cancer Cell Death through Paraptosis and Apoptosis” (J Med Chem, 2016):
pIC50: −log10 of the molar value. Active and inactive are the calls of the source. The rule behind the calls is not given here.

Columns and labels:
[1] = test system: MDA-MB-231; assay: Cytotoxicity against human MDA-MB-231 cells assessed as cell growth inhibition after 24 hrs by MTT assay; type: functional, cell-based; conditions: MDA-MB-231, 24 h
Summary of the method: (§1)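 Cells seeded 24 h in RPMI 1640 + 10% FBS. RWPE-1 was kept in K-SFM with bovine pituitary extract and EGF. Cells then exposed to compounds for 24 h at 37 °C, 5% CO2, with DMSO vehicle and docetaxel as positive control. MTT added for 4 h, absorbance read at 570 nm. Triplicate runs, IC50 reported as mean of three experiments.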

[2] = test system: PC-3M; assay: Antitumor activity against human PC3M-lluc-C6 cells xenografted in athymic Balb/c mouse assessed as tumor growth inhibition at 15 mg/kg, ip administered every 2 days for 18 days; type: functional; conditions: read-out: TGI
[3] = test system: PC-3; assay: Cytotoxicity in human PC3 cells assessed as reduction in cell viability after 24 hrs in presence of AcT-D by MTT assay; type: functional, cell-based
Summary of the method: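 PC3 cells pretreated with 10 μM actinomycin D or 5 μM cycloheximide, then treated with compound for 24 h. Viability by MTT at 570 nm. Vacuolation imaged by phase-contrast microscopy.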

[4] = Toxicity in athymic Balb/c mouse assessed as induction of mortality at 15 mg/kg, ip administered every 2 days for 18 days; type: organism-based; conditions: in vivo
Summary of the method: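 Male athymic BALB/c-nu mice, 6 weeks old, bearing subcutaneous PC3M-luc-C6 xenografts (5 × 10^6 cells, right anterior flank) were grouped (n = 5) once tumours reached about 0.1 cm3. They received a 15 mg/kg suspension intraperitoneally every 2 days for 18 days, alongside placebo and docetaxel (15 mg/kg) groups. Body weight and deaths were recorded.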

[5] = test system: PC-3; assay: Induction of apoptosis in human PC3 cells assessed as early apoptotic cells at 1 uM after 24 hrs by Annexin V-FITC/propidium iodide based flow cytometric analysis (reference value: 2.3 %); type: functional
Summary of the method: (§2)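 PC3 cells exposed to 0.5, 1 or 2 μM for 24 h, then stained with Annexin V-FITC and PI and analyzed by FACSCalibur flow cytometry. Populations assigned as necrotic (Annexin V−/PI+), late apoptotic (double positive), normal (Annexin V−/PI−) and early apoptotic (Annexin V+/PI−). DMSO vehicle control.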

[6] = test system: PC-3; assay: Induction of cell cycle arrest in human PC3 cells assessed as accumulation in G2 phase at 2 uM after 24 hrs by […]propidium iodide based flow cytometric analysis (reference value: 16.3 to 25 %); type: functional
[7] = test system: PC-3; assay: Induction of ER stress in human PC3 cells assessed as upregulation of GRP78 after 4 hrs by Western blot analysis; type: functional, cell-based
Summary of the method: (§3)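 PC3 cells in RPMI 1640 with 10% FBS, treated with compound for timed intervals. DMSO vehicle control. Lysis in RIPA buffer, 40 μg protein per lane on SDS-PAGE, transfer to nitrocellulose. Primary antibodies overnight at 4 °C, HRP-secondary 45 min, ECL detection. GAPDH or β-actin used as loading control.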

[8] = test system: PC-3; assay: Growth inhibition of human PC3 cells at IC30 in presence of bortezomib by MTT assay; type: functional, cell-based
Summary of the method: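 PC3 cells incubated with increasing concentrations of compound combined with a second agent (bortezomib or partner compound). Viability determined, combination index calculated: CI < 1 synergism, = 1 additive, > 1 antagonism.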

[9] = test system: PC-3; assay: Induction of morphological changes in human PC3 cells assessed as formation of massive cytoplasmic vacuoles at 1 uM after 12 hrs by confocal microscopic analysis; type: functional, cell-based
[10] = test system: PC-3; assay: Induction of apoptosis in human PC3 cells assessed as necrotic cells at 2 uM after 24 hrs by Annexin V-FITC/propidium iodide based flow cytometric analysis (reference value: 1.1 %); type: functional; summary of the method: as §2
[11] = test system: PC-3; assay: Induction of morphological changes in human PC3 cells incubated for 22 hrs after ER stress inhibitor 4-PBA exposure for 2 hrs by phase-contrast microscopic analysis; type: functional, cell-based
Summary of the method: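 PC3 cells pretreated 2 h with 100 μM 4-PBA (ER stress inhibitor), then exposed to agent for a further 22 h. Morphology by phase-contrast microscopy; viability by MTT in parallel.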

[12] = test system: PC-3; assay: Induction of apoptosis in human PC3 cells assessed as viable cells at 1 uM after 24 hrs by Annexin V-FITC/propidium iodide based flow cytometric analysis (reference value: 95.4 %); type: functional; conditions: PC-3, 24 h, read-out: Activity; summary of the method: as §2
[13] = Toxicity in athymic Balb/c mouse assessed as body weight loss at 15 mg/kg, ip administered every 2 days for 18 days; type: organism-based; conditions: in vivo
Summary of the method: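 Male athymic BALB/c-nu mice bearing subcutaneous PC3M-luc-C6 xenografts, n = 5 per group. Dosing was 15 mg/kg i.p. every 2 days for 18 days versus placebo and docetaxel 15 mg/kg groups. Body weight was recorded over the treatment period.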

[14] = test system: PC-3; assay: Induction of autophagy in human PC3 cells assessed as increase in p62/SQSTM1 expression after 4 hrs by Western blot analysis; type: functional, cell-based; summary of the method: as §3
[15] = test system: PC-3; assay: Induction of cytoplasmic vacuolation in human PC3 cells assessed as increase in size and number of vacuoles at 1 uM by phase-contrast microscopic analysis; type: functional, cell-based; conditions: TDE = time-dependent effect
Summary of the method: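 PC3 cells in RPMI 1640 with 10% FBS at 37 °C, 5% CO2, treated with 1 μM agent for 0−24 h; DMSO vehicle control. Vacuole appearance, size and number followed over time by phase-contrast microscopy at constant magnification.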

[16] = test system: PC-3; assay: Induction of cell cycle arrest in human PC3 cells assessed as accumulation in G0/G1 phase at 1 uM after 24 hrs by […]propidium iodide based flow cytometric analysis (reference value: 43.5 to 62.5 %); type: functional
[17] = test system: PC-3; assay: Cytotoxicity in human PC3 cells assessed as reduction in cell viability incubated for 22 hrs after ER stress inhibitor 4-PBA exposure for 2 hrs by MTT assay; type: functional, cell-based
Summary of the method: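 PC3 cells pretreated 2 h with 4-PBA (100 μM), then compound added for a further 22 h. Viability measured by MTT. GRP78 assessed by Western blot, along with XBP1 mRNA splicing analysis. Morphology by phase contrast.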

[18] = test system: PC-3; assay: Induction of autophagy in human PC3 cells transfected with LC3-targeting siRNA assessed as vacuole formation at 1 uM after 24 hrs by phase-contrast microscopic analysis; type: functional, cell-based
Summary of the method: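 PC3 cells plated at 20−30% confluency, then transfected 24 h later with 50 nM LC3-targeting or scrambled siRNA by lipofection. After 48 h they were exposed to 1 μM agent for a further 24 h, followed by phase-contrast imaging and Western blotting.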

[19] = test system: RWPE-1; assay: Cytotoxicity against human RWPE1 cells assessed as cell growth inhibition after 24 hrs by MTT assay; type: cell-based; conditions: RWPE-1, 24 h; summary of the method: as §1
[20] = test system: PC-3M; assay: Antitumor activity against human PC3M-lluc-C6 cells xenografted in athymic Balb/c mouse assessed as tumor volume at 15 mg/kg, ip administered every 2 days for 18 days (reference value: 845.6 +/- 84.3 mm'3); type: functional
[21] = test system: PC-3; assay: Induction of autophagy in human PC3 cells assessed as conversion of LC3B1 to LC3B2 after 24 hrs by Western blot analysis; type: functional, cell-based; summary of the method: as §3

## Cc1cc(C)cc(COc2cc3c(cc2OCc2cc(C)cc(C)c2)[C@@H]2C[C@H](O)C[C@@H](C)N2CC3)c1 (racemic)
[1]
  pIC50: 6.09
[2]
  inhibition in vivo at 15 mg/kg: 40.5%
[3]
  Activity: inactive
[4]
  Activity: Non-Toxic
[5]
  Activity: 5.9%
[6]
  Activity: 10.8 - 12.3%
[7]
  Activity: Active
[8]
  growth inhibition (GI): Active
[9]
  Activity: Active
[10]
  Activity: 3.1%
[11]
  Activity: inactive
[12]
  viability at 1 µM: 90%
[13]
  Activity: 16.3 g
[14]
  Activity: inactive
[15]
  Activity: Tde
[16]
  Activity: 65.1 - 78%
[17]
  Activity: inactive
[18]
  Activity: inactive
[19]
  pIC50: 5.30
[20]
  Activity: 410.2 mm3
[21]
  Activity: Active
